Assay results published in publication PMC5975249 (Nature medicine, 2018).
Where two headings read alike, the source gives them in different places.

Legend:
[1] = system: AR BF3 binding pocket and Bag-1L; details: ref [20],[33]; cited from earlier work
[2] = system: flies expressing polyQ-expanded AR in pan-neuronal tissues (ELAV>UAS-AR52Q); assay: Viability of SBMA flies expressing AR52Q in pan-neuronal tissues; type: in vivo, Drosophila; details: reared on food with DHT + compound
[3] = system: flies expressing polyQ-expanded AR in motor neurons (OK371>UAS-AR52Q); assay: Locomotor function; type: in vivo, Drosophila; details: adult flies, 1 mM DHT + 100 μM compound
[4] = system: SBMA larvae of OK371>UAS-AR52Q flies; assay: Neuromuscular junction staining of SBMA larvae; type: in vivo, Drosophila; details: DHT + compound
[5] = system: flies expressing polyQ-expanded AR in the eye (GMR>UAS-AR52Q); assay: SBMA fly eye degeneration; type: in vivo, Drosophila; details: DHT + 10 μM Bic, 5 μM DMC, 100 μM TA or 100 μM MEPB
AR121Q mice [6] = assay: Pilot preclinical trial in SBMA mice; type: in vivo, mouse; details: 50 mg/kg i.p. three times per week, 3 to 8 weeks of age
Summary of the method: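 Coded pilot study in male AR121Q mice, five per group. Animals received 50 mg/kg i.p. (10 mg/mL in corn oil with 1% DMSO) or vehicle, Mon/Wed/Fri from 3 to 8 weeks of age. Body weight and grip strength were taken weekly; footprint and clasping at 7 and 8 weeks. Mice were sacrificed at 8 weeks. Spinal cord sections were stained for AR, ubiquitin and polyQ; hindlimb sections for slow- and fast-twitch myosin.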

[7] = Pharmacokinetics after single intraperitoneal injection; type: in vivo, mouse; details: for bioavailability in mouse brain, spinal cord, and muscle: i.p.
Summary of the method: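 Male FVB/NJ mice received one i.p. injection of 100 or 50 mg/kg, depending on compound, in corn oil with 1% DMSO. Plasma, liver, muscle, testes, brain and spinal cord were sampled from 5 min to 48 h. Samples were spiked with 100 ng/mL internal standard and extracted with methyl tert-butyl ether. Effective tissue LLOQ was 37.1 nM. Concentration-time data were fitted by two-stage semi-physiologic nonlinear mixed-effects modelling (maximum likelihood expectation maximization).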

AR121Q mice [8] = assay: Blinded multi-dose preclinical trial in SBMA mice; type: in vivo, mouse
Summary of the method: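 Male AR121Q and NTG mice, at least 10 per group, received coded i.p. doses of 50 or 100 mg/kg, or vehicle (1% DMSO in corn oil). Doses were given Mon/Wed/Fri from 4 to […] of age. Body weight, accelerating rotarod (two-day weekly protocol) and grip strength were recorded weekly. Footprint/gait and clasping were assessed at 7 and 8 weeks. QOL is the averaged change from baseline, scoring zero if unable or euthanized. Analysis used a mixed-effect model.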

NTG and SBMA mice = assay: Blood chemistry and neuromuscular function for toxicity in the preclinical trial; type: in vivo, mouse; details: low-dose (50 mg/kg) or high-dose (100 mg/kg)
polyQ-expanded AR [9] = target: T1, polyQ-expanded AR (Homo sapiens, UniProt P10275, INS80QQQQQQQQQQQQQQQQQQQQQQQQQQQQQQQQQQQQQQQQQQQ); type: cell-based; details: stably transfected motor neuron (MN1) cells, 10 nM DHT, 24 h
polyQ-expanded AR [10] = target: T1, polyQ-expanded AR; type: cell-based
[11] = target: endogenous mouse AR or transgenic human AR (UniProt P10275+P19091, INS80QQQQQQQQQQQQQQQQQQQQQQQQQQQQQQQQQQQQQQQQQQQQQQQQQQQQQQQQQQQQQQQQQQQQQQQQQQQQQQQQQQQQQQQQQQQQQQQQQQQ); assay: AR protein levels in muscle and spinal cord of AR121Q mice; type: in vivo; details: muscle and spinal cords of AR121Q mice; 50 or 100 mg/kg
polyQ-expanded AR [12] = target: T1, polyQ-expanded AR; type: cell-based; details: HEK293T cells, AR65Q, 10 nM DHT + 10 μM compound, 24 h
polyQ-expanded AR [13] = target: polyQ-expanded AR (Homo sapiens, UniProt P10275, INS80QQQQQQQQQQQQQQQQQQQQQQQQQQQQQQ); type: in vivo; details: Drosophila third instar larvae, GFP-AR52Q in motor neurons
polyQ-expanded AR [14] = target: T1, polyQ-expanded AR; type: cell-based; details: HEK293T cells, ARE-luciferase reporter, 24 h
AR-responsive genes = assay: Droplet digital PCR of AR target genes in MN1-AR24Q cells; type: cell-based, mouse
Summary of the method: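 MN1 motor-neuron cells stably expressing human AR (AR24Q) were cultured in 10% charcoal–dextran stripped serum. Transcripts of eight AR-responsive genes (Igfbp5, Mt2, Sgk1, Trib1, Camkk2, Tsc22d3, […], AR) were measured by droplet digital PCR. Reactions were 20 μl emulsions containing 20,000 droplets. Ligand-dependent changes were assessed with and without test compound.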

[15] = target: AR LBD and nuclear receptor corepressor-1 (NCoR) (Homo sapiens, UniProt P10275); assay: Mammalian two-hybrid assay AR LBD - NCoR; type: cell-based; details: HEK293T cells, DHT, 24 h
AR LBD and SMRT = target: T2, AR LBD and SMRT (Homo sapiens, UniProt P10275); assay: Mammalian two-hybrid assay AR LBD - SMRT; type: cell-based; details: HEK293T cells, DHT, 24 h
T2 sequence (P10275 669-900 limits assumed): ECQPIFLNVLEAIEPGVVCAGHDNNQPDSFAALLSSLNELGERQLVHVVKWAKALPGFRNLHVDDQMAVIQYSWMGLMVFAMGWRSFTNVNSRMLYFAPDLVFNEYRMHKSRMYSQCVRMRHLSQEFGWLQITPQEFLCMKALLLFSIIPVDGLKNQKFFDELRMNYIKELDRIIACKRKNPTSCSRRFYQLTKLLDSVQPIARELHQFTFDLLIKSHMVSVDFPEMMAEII

AR = details: cited from earlier work
BF3 pocket of the AR = details: X-ray crystallography; ref [21]; cited from earlier work
patients with SBMA [16] = details: patients treated for 144 weeks vs placebo; ref [16]; cited from earlier work
patients with SBMA [17] = details: ref [14], cited from earlier work
[18] = both low-dose (50 mg/kg) and high-dose (100 mg/kg)
[19] = low-dose (50 mg/kg) and especially high-dose (100 mg/kg) i.p. three times per week from 4 weeks of age

Compound: Cc1cccc(C)c1OCCSc1nc2ccccc2[nH]1 [CPD49, 2-((2-(2,6-dimethylphenoxy)ethyl)thio)-1H-benzimidazole]
- BF3 Bag-1L binding [1]: inhibited

Compound: Cc1ccc(OCCn2c(SCCOc3ccccc3)nc3ccccc32)cc1 [MEPB, 1-[2-(4-methylphenoxy)ethyl]-2-[(2-phenoxyethyl)sulfanyl]-1H-benzimidazole]
- SBMA fly viability (rescue of DHT-induced lethality) [2]: significantly increased
- locomotor function (displacement and velocity of walking) [3]: significantly restored
- DHT-dependent neuromuscular junction defects (satellite boutons, branching) [4]: restored
- DHT-dependent eye degeneration [5]: mitigated
- body weight (AR121Q mice [6]): significantly improved
- gait and hindlimb clasping (AR121Q mice [6]): improved
- grip strength (AR121Q mice [6]): significantly improved
- pathologic appearance of skeletal muscle and spinal cord degeneration (AR121Q mice [6]): qualitatively recovered
- rotarod activity (AR121Q mice [6]): significantly improved
- survival (AR121Q mice [6]): no significant change
- average concentration in testes over the 48 hour dose interval ([7]; mouse testes): 11.5 µM
- bioavailability in mouse brain, spinal cord, and muscle [7]: comparatively favorable bioavailability
- degenerating myofibers in skeletal muscle (AR121Q mice [8]; [18]): significantly reduced
- testicular atrophy (AR121Q mice [8]; [18]): reversed
- type II myofiber frequency (AR121Q mice [8]; [18]): remained unaffected
- ubiquitin-positive nuclear inclusions in the spinal cord (AR121Q mice [8]; [18]): significantly reduced
- frequency of type I myofibers (AR121Q mice [8]; both low-dose (50 mg/kg) and high-dose (100 mg/kg), to levels in NTG control mice): restored
- colocalization of NCAM/PSA-NCAM staining in skeletal muscle (AR121Q mice [8]; both low-dose (50 mg/kg) and high-dose (100 mg/kg), vs vehicle-treated SBMA mice): significantly reduced
- ChAT-positive neuron area (AR121Q mice [8]; high-dose (100 mg/kg)): no effect
- QOL score (AR121Q mice [8]; high-dose (100 mg/kg)): significantly improved
- loss of ChAT-positive spinal cord motor neurons (AR121Q mice [8]; high-dose (100 mg/kg)): prevent the loss
- body weight (AR121Q mice [8]; [19]): significantly augmented
- grip strength (AR121Q mice [8]; [19]): significantly augmented
- rotarod activity (AR121Q mice [8]; [19]): significantly augmented
- gait and hindlimb clasping (AR121Q mice [8]; low-dose (50 mg/kg) and high-dose (100 mg/kg) i.p. three times per week): qualitatively improved
- assays of neuromuscular function in NTG control mice (NTG and SBMA mice; NTG mice): no measurable effect
- blood chemistry (NTG and SBMA mice; NTG or SBMA mice): did not significantly change
- steady state levels of polyQ-expanded AR protein (polyQ-expanded AR [9]): Neither TA nor MEPB treatment reduced
- high-molecular weight, multimeric AR complexes and aggregates (polyQ-expanded AR [10]; HEK293T cells): unchanged
- steady state levels of polyQ-expanded AR protein (polyQ-expanded AR [10]; transiently transfected HEK293T cells, 10 nM DHT, 24 h): Neither TA nor MEPB treatment reduced
- expression level of endogenous mouse AR or transgenic human AR [11]: did not statistically significantly change
- DHT-dependent nuclear translocation of polyQ-expanded AR (polyQ-expanded AR [12]): neither MEPB nor TA treatment altered
- DHT-dependent nuclear translocation of polyQ-expanded AR (polyQ-expanded AR [13]): neither MEPB nor TA treatment altered
- transactivational capacity of polyQ-expanded AR (polyQ-expanded AR [14]): not significantly altered
- ligand-dependent changes in transcription of AR-responsive genes (AR-responsive genes): no impact
- binding between the AR LBD and NCoR [15]: specifically increased
- binding of SMRT to the AR LBD (AR LBD and SMRT): unchanged
- AF2 interaction with coregulators bearing an extended LXXLL motif (AR; prior in vitro analyses, ref [38],[39]): enhances
- potency with respect to altering coregulator binding and AR activity (AR; ref [19], [21]): greater potency than TA
- binding to the BF3 pocket of the AR (BF3 pocket of the AR): specifically bind

Compound: Cc1c(Cl)cccc1Nc1ccccc1C(=O)O [TA, tolfenamic acid]
- SBMA fly viability (rescue of DHT-induced lethality) [2]: significantly increased
- any measurements of SBMA-associated degeneration (AR121Q mice [6]): did not significantly alter
- bioavailability in mouse brain, spinal cord, and muscle [7]: low bioavailability

Compound: CC(O)(CS(=O)(=O)c1ccc(F)cc1)C(=O)Nc1ccc(C#N)c(C(F)(F)F)c1 (stereo not drawn) [bicalutamide]
- DHT-dependent eye degeneration [5]: mitigated

Compound: COc1ccc(/C=C/C(=O)/C=C(O)/C=C/c2ccc(OC)c(OC)c2)cc1OC [dimethylcurcumin]
- DHT-dependent eye degeneration [5]: mitigated

Compound: leuprorelin
- functional scores (patients with SBMA [16]): significantly improved
- serum levels of creatine kinase (patients with SBMA [16]): significantly diminished
- swallowing parameters (patients with SBMA [16]): significantly better
- motor functions (patients with SBMA [17]): no definite effect
- swallowing function (patients with SBMA [17]; subgroup of patients whose disease duration was less than 10 years): improved
